The text below walks through data of ChEMBL document CHEMBL5107954, “Potency and metabolic stability: a molecular hybrid case in the design of novel PF74-like small molecules targeting HIV-1 capsid protein” (RSC Med Chem, 2021).

Data set [1] in a line: Antiviral activity against wild type HIV1 NL4-3 infected in human TZM cells expressing GFP assessed as inhibition of viral LTR-activated GFP expression preincubated with compound for 24 hrs followed by viral infection and measured after 48 hrs. The format is functional, cell-based. As to conditions: Human immunodeficiency virus 1, NL4-3, TZM. In outline: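 TZM-GFP cells at 1 × 10^4 cells/well were treated with increasing compound concentrations, then infected 24 h later with HIV-1 NL4-3 at MOI 0.1. After 48 h, GFP-positive cells were counted by imaging and compared with DMSO controls. EC50 came from a log(inhibitor) vs. normalized response, variable-slope fit. Run in duplicate, ≥2 independent experiments, mean ± SD.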

Data set [2] in a line: Metabolic stability in human liver microsomes assessed as half-life measured upto 60 mins in the presence of NADPH as co-factor by LC-MS/MS analysis. The format is ADME, Microsome.
A short description of data set [3]: Potency index, ratio of test compound EC50 to PF74 EC50 for antiviral activity against wild type HIV1 NL4-3 infected in human TZM cells expressing GFP assessed as inhibition of viral LTR-activated GFP expression preincubated with compound for 24 hrs followed by viral infection and measured after 48 hrs. As to conditions: time 72 hrs. The format is functional, Human immunodeficiency virus 1.

In data set [4] the test system is Human immunodeficiency virus 1. Nature of the data set: Binding affinity to HIV-1 capsid protein 121 expressed in Escherichia coli BL21 (DE3) cells assessed as change in melting temperature at 20 uM measured every 10 sec by RT-PCR based thermal shift assay. In short, it runs like this:
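Crosslinked hexameric CA A14C/E45C/W184A/M185A (CA121), purified protein at 7.5 μM in 50 mM sodium phosphate pH 8.0 with 1× Sypro Orange; compound 20 μM or DMSO control, 1% DMSO final. Heated 25 to 95 °C at 0.2 °C per 10 s in a real-time PCR instrument; fluorescence Ex 475–500, Em 520–590 nm. ΔTm is the hexamer melting point with compound minus DMSO control.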

Data set [5] can be described thus: Cytotoxicity against human TZM cells expressing GFP assessed as inhibition of cell growth incubated for 72 hrs by XTT assay. The data set is classed as toxicity, cell-based. In short, it runs like this:
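TZM-GFP cells at 1 × 10^4 cells/well were exposed continuously to increasing compound concentrations for 72 h. Viable cells were read by XTT. CC50 came from a log(inhibitor) vs. normalized response, variable-slope curve fit. Run in duplicate, ≥2 independent experiments, mean ± SD.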

Data set [6] is described as follows: Metabolic stability in human liver microsomes assessed as half-life at 1 uM measured upto 15 mins in the presence of NADPH as co-factor by LC-MS/MS analysis. The data set is classed as ADME, Microsome.
A short description of data set [7]: Metabolic stability in mouse liver microsomes assessed as half-life at 1 uM measured upto 15 mins in the presence of NADPH as co-factor by LC-MS/MS analysis. The format is ADME, Microsome.

On to `CN(C(=O)[C@H](Cc1ccccc1)NC(=O)CNC(=O)c1ccccc1)c1ccc(Cl)cc1`, for which, in data set [1], the EC50 was 0.88 µM. The half-life in data set [2] amounted to 36 min. Further, the “Ratio EC50” value in data set [3] stood at 1.4.

As for `CN(C(=O)[C@H](Cc1ccccc1)NC(=O)CN1CCN(C(=O)c2ccccc2N)CC1=O)c1ccc(Cl)cc1`, the ΔTm in data set [4] is 0.7 °C. The EC50 in data set [1] stood at 4.5 µM. The CC50 at 72 h in data set [5] is greater than 50 µM. For the same compound, the half-life at 1 µM stood at 4.4 min in data set [6] and 1.3 min in data set [7].

`CN(C(=O)[C@H](Cc1ccccc1)NC(=O)CN1CCN(C(=O)c2cccc([N+](=O)[O-])c2)CC1=O)c1ccc(Cl)cc1`: in data set [4], the ΔTm is 1.5 °C. For the same compound, the EC50 in data set [1] amounted to 9.3 µM. In addition, the CC50 at 72 h in data set [5] is greater than 50 µM. The half-life at 1 µM in data set [6] was 2.6 min; in data set [7] it was 0.8 min.

For the compound `CN(C(=O)[C@H](Cc1ccccc1)NC(=O)CN1CCN(C(=O)c2cccc(Br)c2)CC1=O)c1ccc(Cl)cc1`, in data set [4], the ΔTm came to 1.1 °C. Besides, the 50% effective concentration (EC50) in data set [1] was determined as 9 µM. For the same compound, the half-maximal cytotoxic concentration (CC50) at 72 h in data set [5] is greater than 50 µM. In addition, the half-life at 1 µM amounted to 4.8 min in data set [6] and 1.4 min in data set [7].

On to `CN(C(=O)[C@H](Cc1ccccc1)NC(=O)COn1nnc2cccnc21)c1ccc(Cl)cc1`, for which the ΔTm in data set [4] came to 1 °C. In addition, the EC50 in data set [1] amounted to 5.2 µM. Besides, the half-maximal cytotoxic concentration (CC50) at 72 h in data set [5] is greater than 50 µM. Besides, the half-life at 1 µM in data set [6] amounted to 0.8 min; in data set [7], 0.5 min.

Take `CN(C(=O)[C@H](Cc1ccccc1)NC(=O)CN1CCN(C(=O)c2ccccc2[N+](=O)[O-])CC1=O)c1ccc(Cl)cc1`: the ΔTm in data set [4] is 2.6 °C. In addition, in data set [1], the EC50 turned out to be 2.7 µM. Moreover, the CC50 at 72 h in data set [5] is greater than 50 µM. Further, the values for the half-life at 1 µM in data set [6] and in data set [7] were 3.8 min and 0.9 min, respectively.

Turning to `CN(C(=O)[C@H](Cc1ccccc1)NC(=O)CN1CCN(C(=O)c2ccc(Cl)cc2)CC1=O)c1ccc(Cl)cc1`, in data set [4], the thermal shift (ΔTm) was found to be 1.3 °C. Further, the 50% effective concentration (EC50) in data set [1] was found to be 9.2 µM. Also, the CC50 at 72 h in data set [5] is greater than 50 µM. The figures for the half-life at 1 µM in data set [6] and in data set [7] were 7.5 min and 1.3 min, respectively.

With `CN(C(=O)[C@H](Cc1ccccc1)NC(=O)CN1CCN(C(=O)c2ccccc2Cl)CC1=O)c1ccc(Cl)cc1`, the shift in melting temperature (ΔTm) in data set [4] turned out to be 1.5 °C. Moreover, the EC50 in data set [1] is 6.4 µM. The half-maximal cytotoxic concentration (CC50) at 72 h in data set [5] is greater than 50 µM. Further, the values for the half-life at 1 µM in data set [6] and in data set [7] were 6.2 min and 1.1 min, respectively.
